# In ChEMBL document CHEMBL1151475, “Thiopurine drugs azathioprine and 6-mercaptopurine inhibit Mycobacterium paratuberculosis growth in vitro” (2008):
# How the values were obtained:
# [1] = tested on: Mycolicibacterium smegmatis; experiment: Antituberculosis activity against Mycobacterium smegmatis ATCC 14468 assessed as minimum drug level required for inhibition by MGIT 960 susceptibility test; format: functional
# In short: (§1)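 MGIT ParaTB tubes were supplemented with egg yolk and inoculated in duplicate with 10^5 to 10^6 CFU from single-cell suspensions. Thiopurines were dissolved in 0.05 M NaOH in 10 mM PBS and tested at final 0.5 to 64.0 μg/ml, with 128.0 μg/ml added for some strains. Tubes ran at 37°C in the MGIT 960. The value is the lowest concentration giving a time-to-detection longer than a drug-free 1:100 inoculum control.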
# [2] = tested on: Mycobacterium avium subsp. paratuberculosis; experiment: Antituberculosis activity against Mycobacterium paratuberculosis UCF-7 isolated from Crohn's disease patient assessed as minimum drug level required for inhibition by MGIT 960 susceptibility test; format: functional
# In short: (§2)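 10^5 to 10^6 CFU from single-cell suspensions inoculated in duplicate into MGIT ParaTB medium with supplement and egg yolk. Drugs were at final 0.5–64.0 μg/ml, with 128.0 μg/ml added for some strains. Tubes were incubated at 37°C in MGIT 960. Inhibition is the lowest concentration giving a time to detection longer than a drug-free 1:100 inoculum control. Killing is no positive signal through 56 days.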
# Mycobacterium avium [3] = experiment: Antituberculosis activity against Mycobacterium avium 104 isolated from AIDS patient assessed as minimum drug level required for killing within 15 days by MGIT 960 susceptibility test; format: functional
# [4] = tested on: Mycobacterium avium subsp. paratuberculosis; experiment: Antituberculosis activity against Mycobacterium paratuberculosis B238 isolated from bovine assessed as minimum drug level required for killing after 56 days by MGIT 960 susceptibility test; format: functional; in short: as §2
# [5] = tested on: Mycobacterium avium subsp. paratuberculosis; experiment: Antituberculosis activity against Mycobacterium paratuberculosis UCF-4 isolated from Crohn's disease patient assessed as minimum drug level required for inhibition by MGIT 960 susceptibility test; format: functional; in short: as §2
# Enterococcus faecalis [6] = experiment: Antituberculosis activity against Enterococcus faecalis ATCC 29212 isolated from human urine assessed as minimum drug level required for killing after 56 days by MGIT 960 susceptibility test; format: functional
# Mycobacterium avium [7] = experiment: Antituberculosis activity against Mycobacterium avium EPA3 isolated from water assessed as minimum drug level required for killing within 15 days by MGIT 960 susceptibility test; format: functional
# [8] = tested on: Mycobacterium avium subsp. paratuberculosis; experiment: Antituberculosis activity against Mycobacterium paratuberculosis ATCC 19698 isolated from bovine assessed as lowest drug level required for killing by MGIT 960 susceptibility test; format: functional
# In short: (§3)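 M. paratuberculosis ATCC 19698 at 10^6 CFU per MGIT ParaTB tube in duplicate, drugs at final 1.0–64.0 μg/ml, 37°C in MGIT 960. Inhibition is the lowest concentration whose time to detection exceeds the 1:100 diluted-inoculum solvent control. No detectable growth means the tube never signals positive through 56 days.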
# Mycobacterium avium [9] = experiment: Antituberculosis activity against Mycobacterium avium JTC981 isolated from bongo fecal sample assessed as minimum drug level required for killing within 15 days by MGIT 960 susceptibility test; format: functional, Feces
# [10] = tested on: Mycobacterium avium subsp. paratuberculosis; experiment: Antituberculosis activity against Mycobacterium paratuberculosis UCF-5 isolated from Crohn's disease patient assessed as minimum drug level required for inhibition by MGIT 960 susceptibility test; format: functional; in short: as §2
# [11] = tested on: Mycobacterium avium subsp. paratuberculosis; experiment: Antituberculosis activity against Mycobacterium paratuberculosis B236 isolated from bovine assessed as minimum drug level required for killing after 56 days by MGIT 960 susceptibility test; format: functional; in short: as §2
# Escherichia coli [12] = experiment: Antituberculosis activity against Escherichia coli ATCC 25922 clinical isolate assessed as minimum drug level required for killing after 56 days by MGIT 960 susceptibility test; format: functional
# [13] = tested on: Mycobacterium avium subsp. paratuberculosis; experiment: Antituberculosis activity against Mycobacterium paratuberculosis B238 isolated from bovine assessed as minimum drug level required for inhibition by MGIT 960 susceptibility test; format: functional; in short: as §2
# Mycobacterium avium [14] = experiment: Antituberculosis activity against Mycobacterium avium WSLH1544 isolated from water assessed as minimum drug level required for killing within 15 days by MGIT 960 susceptibility test; format: functional
# Mycobacterium avium [15] = experiment: Antituberculosis activity against Mycobacterium avium ATCC 35712 isolated from chicken assessed as minimum drug level required for inhibition by MGIT 960 susceptibility test; format: functional; in short: as §2
# Mycobacterium avium [16] = experiment: Antituberculosis activity against Mycobacterium avium JTC48627 isolated from bison fecal sample assessed as minimum drug level required for inhibition by MGIT 960 susceptibility test; format: functional, Feces; in short: as §2
# [17] = tested on: Mycobacterium avium subsp. paratuberculosis; experiment: Antituberculosis activity against Mycobacterium paratuberculosis UCF-8 isolated from Crohn's disease patient assessed as minimum drug level required for inhibition by MGIT 960 susceptibility test; format: functional; in short: as §2
# [18] = tested on: Mycobacterium avium subsp. paratuberculosis; experiment: Antituberculosis activity against Mycobacterium paratuberculosis UCF-4 isolated from Crohn's disease patient assessed as minimum drug level required for killing after 56 days by MGIT 960 susceptibility test; format: functional; in short: as §2
# [19] = tested on: Mycolicibacterium smegmatis; experiment: Antituberculosis activity against Mycobacterium smegmatis ATCC 14468 assessed as minimum drug level required for killing after 56 days by MGIT 960 susceptibility test; format: functional; in short: as §2
# [20] = tested on: Mycobacterium avium subsp. paratuberculosis; experiment: Antituberculosis activity against Mycobacterium paratuberculosis JTC303 isolated from bovine assessed as minimum drug level required for inhibition by MGIT 960 susceptibility test; format: functional; in short: as §2
# [21] = tested on: Mycobacterium avium subsp. paratuberculosis; experiment: Antituberculosis activity against Mycobacterium paratuberculosis UCF-7 isolated from Crohn's disease patient assessed as minimum drug level required for killing after 56 days by MGIT 960 susceptibility test; format: functional; in short: as §2
# Escherichia coli [22] = experiment: Antituberculosis activity against Escherichia coli ATCC 25922 clinical isolate assessed as minimum drug level required for inhibition by MGIT 960 susceptibility test; format: functional
# [23] = tested on: Mycobacterium avium subsp. paratuberculosis; experiment: Antituberculosis activity against Mycobacterium paratuberculosis B244 isolated from bovine assessed as minimum drug level required for inhibition by MGIT 960 susceptibility test; format: functional; in short: as §2
# Mycolicibacterium phlei [24] = experiment: Antituberculosis activity against Mycobacterium phlei ATCC 11758 assessed as minimum drug level required for inhibition by MGIT 960 susceptibility test; format: functional; in short: as §1
# Enterococcus faecalis [25] = experiment: Antituberculosis activity against Enterococcus faecalis ATCC 29212 isolated from human urine assessed as minimum drug level required for inhibition by MGIT 960 susceptibility test; format: functional
# Mycolicibacterium phlei [26] = experiment: Antituberculosis activity against Mycobacterium phlei ATCC 11758 assessed as minimum drug level required for killing after 56 days by MGIT 960 susceptibility test; format: functional
# In short: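 Duplicate MGIT ParaTB tubes with egg yolk and supplement received 10^5 to 10^6 CFU and thiopurine (in 0.05 M NaOH/10 mM PBS) at final 0.5 to 64.0 μg/ml, plus 128.0 μg/ml for some strains. Tubes were incubated at 37°C in the MGIT 960. The value is the minimum concentration whose tubes never signalled positive by 56 days.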
# Mycobacterium avium [27] = experiment: Antituberculosis activity against Mycobacterium avium 104 isolated from AIDS patient assessed as minimum drug level required for inhibition by MGIT 960 susceptibility test; format: functional; in short: as §2
# Mycobacterium avium [28] = experiment: Antituberculosis activity against Mycobacterium avium ATCC 25291 isolated from chicken assessed as minimum drug level required for inhibition by MGIT 960 susceptibility test; format: functional; in short: as §2
# [29] = tested on: Mycobacterium avium subsp. paratuberculosis; experiment: Antituberculosis activity against Mycobacterium paratuberculosis UCF-5 isolated from Crohn's disease patient assessed as minimum drug level required for killing after 56 days by MGIT 960 susceptibility test; format: functional; in short: as §2
# Mycobacterium avium [30] = experiment: Antituberculosis activity against Mycobacterium avium JTC48627 isolated from bison fecal sample assessed as minimum drug level required for killing within 15 days by MGIT 960 susceptibility test; format: functional, Feces
# Mycobacterium avium [31] = experiment: Antituberculosis activity against Mycobacterium avium JTC981 isolated from bongo fecal sample assessed as minimum drug level required for inhibition by MGIT 960 susceptibility test; format: functional, Feces; in short: as §2
# [32] = tested on: Mycobacterium avium subsp. paratuberculosis; experiment: Antituberculosis activity against Mycobacterium paratuberculosis B213 isolated from bovine assessed as minimum drug level required for inhibition by MGIT 960 susceptibility test; format: functional; in short: as §2
# Mycobacterium avium [33] = experiment: Antituberculosis activity against Mycobacterium avium ATCC 25291 isolated from chicken assessed as minimum drug level required for killing within 15 days by MGIT 960 susceptibility test; format: functional
# [34] = tested on: Mycobacterium avium subsp. paratuberculosis; experiment: Antituberculosis activity against Mycobacterium paratuberculosis B236 isolated from bovine assessed as minimum drug level required for inhibition by MGIT 960 susceptibility test; format: functional; in short: as §2
# [35] = tested on: Mycobacterium avium subsp. paratuberculosis; experiment: Antituberculosis activity against Mycobacterium paratuberculosis B213 isolated from bovine assessed as minimum drug level required for killing after 56 days by MGIT 960 susceptibility test; format: functional; in short: as §2
# [36] = tested on: Mycobacterium avium subsp. paratuberculosis; experiment: Antituberculosis activity against Mycobacterium paratuberculosis JTC303 isolated from bovine assessed as minimum drug level required for killing after 56 days by MGIT 960 susceptibility test; format: functional; in short: as §2
# [37] = tested on: Mycobacterium avium subsp. paratuberculosis; experiment: Antituberculosis activity against Mycobacterium paratuberculosis B244 isolated from bovine assessed as minimum drug level required for killing after 56 days by MGIT 960 susceptibility test; format: functional; in short: as §2
# [38] = tested on: Mycobacterium avium subsp. paratuberculosis; experiment: Antituberculosis activity against Mycobacterium paratuberculosis ATCC 19698 isolated from bovine assessed as minimum drug level resulting in no detectable growth at 10^6 CFU of inoculum after 56 days by MGIT 960 susceptibility test; format: functional; in short: as §3
# [39] = tested on: Mycobacterium avium subsp. paratuberculosis; experiment: Antituberculosis activity against Mycobacterium paratuberculosis ATCC 19698 isolated from bovine assessed as lowest drug level producing inhibition at 10^6 CFU of inoculum by MGIT 960 susceptibility test; format: functional; in short: as §3
# [40] = tested on: Mycobacterium avium subsp. paratuberculosis; experiment: Antituberculosis activity against Mycobacterium paratuberculosis ATCC 19698 isolated from bovine assessed as lowest drug level producing inhibition at 10^6 CFU of inoculum by agar counting method; format: functional
# In short: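 ATCC 19698 at 10^6 CFU was exposed to drug (1.0–64.0 μg/ml) in MGIT ParaTB medium at 37°C. Aliquots taken at 3 and 5 days were centrifuged, resuspended in PBS and declumped with glass beads. Serial dilutions were plated in quadruplicate on 7H10/OADC/mycobactin J and counted after 8 weeks. Inhibition is the lowest concentration giving a 2 log10 (99%) CFU reduction.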
# Mycobacterium avium [41] = experiment: Antituberculosis activity against Mycobacterium avium ATCC 35712 isolated from chicken assessed as minimum drug level required for killing after 56 days by MGIT 960 susceptibility test; format: functional; in short: as §2
compound,measurement,setting,value
Cn1cnc([N+](=O)[O-])c1Sc1ncnc2[nH]cnc12 [AZATHIOPRINE],Activity,[1],>128 µg/mL
same,Activity,[2],1 µg/mL
same,Activity,Mycobacterium avium [3],>64 µg/mL
same,Activity,[4],>32 µg/mL
same,Activity,[5],4 µg/mL
same,Activity,Enterococcus faecalis [6],>128 µg/mL
same,Activity,Mycobacterium avium [7],>64 µg/mL
same,Activity,[8],16 µg/mL
same,Activity,Mycobacterium avium [9],>64 µg/mL
same,Activity,[10],2 µg/mL
same,Activity,[11],>32 µg/mL
same,Activity,Escherichia coli [12],>128 µg/mL
same,Activity,[13],16 µg/mL
same,Activity,Mycobacterium avium [14],>64 µg/mL
same,Activity,Mycobacterium avium [15],>64 µg/mL
same,Activity,Mycobacterium avium [16],64 µg/mL
same,Activity,[17],2 µg/mL
same,Activity,[18],>32 µg/mL
same,Activity,[19],>128 µg/mL
same,Activity,[20],2 µg/mL
same,Activity,[21],16 µg/mL
same,Activity,Escherichia coli [22],>128 µg/mL
same,Activity,[23],8 µg/mL
same,Activity,Mycolicibacterium phlei [24],2 µg/mL
same,Activity,Enterococcus faecalis [25],>128 µg/mL
same,Activity,Mycolicibacterium phlei [26],32 µg/mL
same,Activity,Mycobacterium avium [27],>64 µg/mL
same,Activity,Mycobacterium avium [28],>64 µg/mL
same,Activity,[29],>32 µg/mL
same,Activity,Mycobacterium avium [30],>64 µg/mL
same,Activity,Mycobacterium avium [31],>64 µg/mL
same,Activity,[32],8 µg/mL
same,Activity,Mycobacterium avium [33],>64 µg/mL
same,Activity,[34],8 µg/mL
same,Activity,[35],>32 µg/mL
same,Activity,[36],>32 µg/mL
same,Activity,[37],>32 µg/mL
CC[C@H]1OC(=O)[C@H](C)[C@@H](O[C@H]2C[C@@](C)(OC)[C@@H](O)[C@H](C)O2)[C@H](C)[C@@H](O[C@@H]2O[C@H](C)C[C@H](N(C)C)[C@H]2O)[C@](C)(O)C[C@@H](C)CN(C)[C@H](C)[C@@H](O)[C@]1(C)O [AZITHROMYCIN],Activity,[2],0.5 µg/mL
same,Activity,[4],1 µg/mL
same,Activity,[5],1 µg/mL
same,Activity,[10],0.5 µg/mL
same,Activity,[11],4 µg/mL
same,Activity,[13],>0.5 µg/mL
same,Activity,[38],16 µg/mL
same,Activity,Mycobacterium avium [15],1 µg/mL
same,Activity,[18],2 µg/mL
same,Activity,[20],1 µg/mL
same,Activity,[21],1 µg/mL
same,Activity,[39],4 µg/mL
same,Activity,[40],4 µg/mL
same,Activity,Mycobacterium avium [41],16 µg/mL
same,Activity,[29],2 µg/mL
same,Activity,[32],1 µg/mL
same,Activity,[34],0.5 µg/mL
same,Activity,[35],2 µg/mL
same,Activity,[36],4 µg/mL
Nc1ccc(O)c(C(=O)O)c1 [MESALAMINE],Activity,[38],>64 µg/mL
same,Activity,[39],>64 µg/mL
same,Activity,[40],>64 µg/mL
